ChEMBL document CHEMBL4706684, “Discovering High Potent Hsp90 Inhibitors as Antinasopharyngeal Carcinoma Agents through Fragment Assembling Approach” (J Med Chem, 2021)

Assays:
Assay type in all cases: cell-based
CNE-2 [1] = assay: Induction of apoptosis in human CNE-2 cells assessed as necrosis cells level at 50 nM incubated for 12 hrs by Annexin-V/FITC staining based FACS analysis (reference value: 1.45%); settings: cne-2, 12 h, 0.05 µM
CNE-2 [2] = assay: Induction of apoptosis in human CNE-2 cells assessed as late apoptosis cells level at 500 nM incubated for 12 hrs by Annexin-V/FITC staining based FACS analysis (reference value: 1.45%); settings: cne-2, 12 h, 0.5 µM
CNE-2 [3] = assay: Induction of apoptosis in human CNE-2 cells assessed as viable cells level at 70 nM incubated for 12 hrs by Annexin-V/FITC staining based FACS analysis (reference value: 93.2%); settings: read-out: Activity
Procedure, shortened: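 CNE2 cells (RPMI 1640 with 10% FBS) were seeded at 5 × 10⁴ cells per well. After 24 h they were treated with compound in 0.05% DMSO for 12 h. Cells were then washed twice with PBS, pelleted, and stained in binding buffer with Annexin V-FITC and PI for flow cytometry.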

CNE-2 [4] = assay: Induction of apoptosis in human CNE-2 cells overexpressing HSP90 assessed as viable cells level at 70 nM incubated for 12 hrs by Annexin-V/FITC staining based FACS analysis (reference value: 93.2%); settings: read-out: Activity

CC(C)(C)c1ccc(Cn2cc(-c3cc(O)c(O)c(O)c3)nn2)cc1
Activity (CNE-2 [1]): 0.37% | Activity (CNE-2 [2]): 33.4% | viability at 0.07 µM (CNE-2 [3]): 75% | viability at 0.07 µM (CNE-2 [4]): 94%
